Results: ChEMBL document CHEMBL1137445, “Bioassay-guided fractionation of pterocarpans from roots of Harpalyce brasiliana Benth” (Bioorg Med Chem, 2007)
Converted amounts (≈) assume the structure as drawn.

What was measured:
MDA-MB-435 = assay: Cytotoxicity against human MDA-MB-435 cells by MTT assay; format: functional, cell-based
Summary of the method: (§1)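 Cell lines were from NCI. Viability was read by MTT reduction to formazan. IC50 and 95% confidence interval came from nonlinear regression of three independent experiments.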

Lytechinus variegatus [1] = assay: Antimitotic activity against Lytechinus variegatus at primary cleavage stage of egg development; format: functional, tissue-based
Summary of the method: (§2)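 Eggs were fertilized with diluted sperm in filtered seawater, and fertilization was confirmed by elevation of the vitellin membrane. Compounds were added 5 min after fertilization over a 0.1–100 range. Incubation was at room temperature. Aliquots were fixed in equal-volume 10% formaldehyde at first cleavage, third cleavage and blastula. 100 eggs were scored per concentration for % normal development. IC50 and 95% CI came from nonlinear regression of 3 independent experiments.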

HL-60 = assay: Cytotoxicity against human HL60 cells by MTT assay; format: functional, cell-based; summary of the method: as §1
Lytechinus variegatus [2] = assay: Antimitotic activity against Lytechinus variegatus at tertiary cleavage stage of egg development; format: functional, tissue-based; summary of the method: as §2
HCT-8 (human) = assay: Cytotoxicity against human HCT-8 cells by MTT assay
Lytechinus variegatus [3] = assay: Antimitotic activity against Lytechinus variegatus at blastulae stage of egg development; format: functional, tissue-based; conditions: Blastula stage; summary of the method: as §2

CC(C)=CCc1c(O)ccc2c1OCC1c3cc4c(cc3OC21)OCO4 (stereo unspecified)
IC50 (MDA-MB-435): 4.9 µg/mL (≈ 13.9 µM) | IC50 (Lytechinus variegatus [1]): 15.2 µg/mL (≈ 43.1 µM) | IC50 (HL-60): 3.1 µg/mL (≈ 8.8 µM) | IC50 (Lytechinus variegatus [2]): 4.8 µg/mL (≈ 13.6 µM) | IC50 (HCT-8 (human)): 8.5 µg/mL (≈ 24.1 µM) | IC50 (Lytechinus variegatus [3]): 3.3 µg/mL (≈ 9.36 µM)

C/C(=C\Cc1c(O)ccc2c1OCC1c3cc4c(cc3OC21)OCO4)CO (stereo unspecified)
IC50 (MDA-MB-435): > 25 µg/mL | IC50 (Lytechinus variegatus [1]): 1.5 µg/mL (≈ 4.07 µM) | IC50 (HL-60): 16.2 µg/mL (≈ 44 µM) | IC50 (Lytechinus variegatus [2]): 0.52 µg/mL (≈ 1.41 µM) | IC50 (HCT-8 (human)): 8.8 µg/mL (≈ 23.9 µM) | IC50 (Lytechinus variegatus [3]): 0.43 µg/mL (≈ 1.17 µM)

CC(CO)CCc1cc2c(cc1O)OCC1c3cc4c(cc3OC21)OCO4 (stereo unspecified)
IC50 (MDA-MB-435): 16.9 µg/mL (≈ 45.6 µM) | IC50 (Lytechinus variegatus [1]): 5.18 µg/mL (≈ 14 µM) | IC50 (HL-60): > 25 µg/mL | IC50 (Lytechinus variegatus [2]): 2.1 µg/mL (≈ 5.67 µM) | IC50 (HCT-8 (human)): 10.8 µg/mL (≈ 29.2 µM) | IC50 (Lytechinus variegatus [3]): 1.7 µg/mL (≈ 4.59 µM)

COc1cccc2c1C(=O)c1c(O)c3c(c(O)c1C2=O)C[C@@](O)(C(=O)CO)C[C@@H]3O[C@H]1C[C@H](N)[C@H](O)[C@H](C)O1 [DOXORUBICIN]
IC50 (MDA-MB-435): […] | IC50 (Lytechinus variegatus [1]): 6.28 µg/mL (≈ 11.6 µM) | IC50 (HL-60): 0.02 µg/mL (≈ 0.0368 µM) | IC50 (Lytechinus variegatus [2]): 0.34 µg/mL (≈ 0.626 µM) | IC50 (HCT-8 (human)): 0.01 µg/mL (≈ 0.0184 µM) | IC50 (Lytechinus variegatus [3]): 0.54 µg/mL (≈ 0.994 µM)

CC1(C)C=Cc2c(ccc3c2OCC2c4cc5c(cc4OC32)OCO5)O1 (stereo unspecified) [LEIOCARPIN]
IC50 (MDA-MB-435): 13.7 µg/mL (≈ 39.1 µM) | IC50 (Lytechinus variegatus [1]): 1.1 µg/mL (≈ 3.14 µM) | IC50 (HL-60): 5.5 µg/mL (≈ 15.7 µM) | IC50 (Lytechinus variegatus [2]): 0.4 µg/mL (≈ 1.14 µM) | IC50 (HCT-8 (human)): 6.9 µg/mL (≈ 19.7 µM) | IC50 (Lytechinus variegatus [3]): 0.2 µg/mL (≈ 0.571 µM)

Oc1ccc2c(c1)OC[C@H]1c3cc4c(cc3O[C@@H]21)OCO4 [MAACKIAIN]
IC50 (MDA-MB-435): 11.5 µg/mL (≈ 40.5 µM) | IC50 (Lytechinus variegatus [1]): 6.5 µg/mL (≈ 22.9 µM) | IC50 (HL-60): 17.9 µg/mL (≈ 63 µM) | IC50 (Lytechinus variegatus [2]): 4.3 µg/mL (≈ 15.1 µM) | IC50 (HCT-8 (human)): > 25 µg/mL | IC50 (Lytechinus variegatus [3]): 4.6 µg/mL (≈ 16.2 µM)
